Results from different studies.
Each line is one published result; the experiments were not run side by side.
Organism: Staphylococcus aureus
Read-out: microbial growth

| SMILES | test | test system | conditions | inhibition zone [mm] |
| --- | --- | --- | --- | --- |
| CN[C@H](CC(C)C)C(=O)N[C@H]1C(=O)N[C@@H](CC(N)=O)C(=O)N[C@H]2C(=O)N[C@H]3C(=O)N[C@H](C(=O)N[C@H](C(=O)O)c4cc(O)cc(O)c4-c4cc3ccc4O)[C@H](O)c3ccc(c(Cl)c3)Oc3cc2cc(c3O[C@@H]2O[C@H](CO)[C@@H](O)[C@H](O)[C@H]2O[C@H]2C[C@](C)(N)[C@H](O)[C@H](C)O2)Oc2ccc(cc2Cl)[C@H]1O | disc diffusion | ATCC29213 | 31.2 µg/disc, 24 h | 18 |
| O=C(O)c1cn(C2CC2)c2cc(N3CCNCC3)c(F)cc2c1=O | disc diffusion |  | 100 µg/mL, 24 h | 24 |
| CC(=O)C1=C(C)N2NC(c3ccccc3O)N(C(Cc3c[nH]c4ccccc34)C(=O)O)C2=NC1c1ccc(Cl)cc1 (stereo not shown) |  | ATCC25923 | 15 µg/mL, 24 h | 32 |
| O=C(O)c1cn(C2CC2)c2cc(N3CCNCC3)c(F)cc2c1=O |  | SG511 | 1000 µg/mL | 18 |
| CC(C(=O)O)N1C2=NC(c3ccc(Cl)cc3)C3=C(OC(C)(C)OC3=O)N2NC1(C)c1ccccc1O (stereo not shown) |  | ATCC25923 | 10 µg/mL, 24 h | 10 |
| COc1ccc2nc(-n3nc(CC(C)C)c4c3-c3ccccc3C4=O)sc2c1 | well diffusion | NCIM5021 | 1000 µg/mL | 13 |
| COc1cc(C=CC(=O)CC(c2ccc(N(C)C)cc2)n2ccnc2)ccc1O (stereo not shown) | disc diffusion | ATCC29213 | 500 µg/mL | 10.7 |
| CC(C)Cc1nn(-c2nc3ccc(Cl)cc3s2)c2c1C(=O)c1ccccc1-2 | well diffusion | NCIM5021 | 1000 µg/mL | 11 |
| COc1cc(C=CC(=O)CC(c2ccc([N+](=O)[O-])cc2)n2ccnc2)ccc1O (stereo not shown) | disc diffusion | ATCC29213 | 500 µg/mL | 7 |
| CC(C)c1nn(-c2nc3ccc(Br)cc3s2)c2c1C(=O)c1ccccc1-2 | well diffusion | NCIM5021 | 250 µg/mL | 11 |
| CC1(C)S[C@@H]2[C@H](NC(=O)[C@H](N)c3ccc(O)cc3)C(=O)N2[C@H]1C(=O)O | disc diffusion | ATCC29213 | 500 µg/mL | 10.8 |
| CC(=O)C1=C(C)N2NC(C)(c3ccccc3O)N(C(C)C(=O)O)C2=NC1c1ccc(Cl)cc1 (stereo not shown) |  | ATCC25923 | 15 µg/mL, 24 h | 17 |
| Cc1ccc2nc(-n3nc(C)c4c3-c3ccccc3C4=O)sc2c1 | well diffusion | NCIM5021 | 250 µg/mL | 11 |
| N#Cc1c(-c2ccc(Cl)cc2)nc2n(c1=O)NC(c1ccccc1O)N2C(Cc1c[nH]c2ccccc12)C(=O)O (stereo not shown) |  | ATCC25923 | 10 µg/mL, 24 h | 18 |
| Cc1ccc2nc(-n3nc(CC(C)C)c4c3-c3ccccc3C4=O)sc2c1 | well diffusion | NCIM5021 | 500 µg/mL | 11 |
| CCOC(=O)C1=C(C)N2NC(C)(c3ccccc3O)N(C(Cc3c[nH]c4ccccc34)C(=O)O)C2=NC1c1ccc(Cl)cc1 (stereo not shown) |  | ATCC25923 | 10 µg/mL, 24 h | 18 |
| CC(C)c1nn(-c2nc3ccccc3s2)c2c1C(=O)c1ccccc1-2 | well diffusion | NCIM5021 | 1000 µg/mL | 12 |
| CCOC(=O)C1=C(C)N2NC(c3ccccc3O)N(C(Cc3c[nH]c4ccccc34)C(=O)O)C2=NC1c1ccc(Cl)cc1 (stereo not shown) |  | ATCC25923 | 15 µg/mL, 24 h | 33 |
| COc1cc(C=Cc2cc(-c3ccc(N(C)C)cc3)nc(O)n2)ccc1O | disc diffusion | ATCC29213 | 500 µg/mL | 6.33 |
